Experimental data: ChEMBL document CHEMBL1129605, “Synthesis, structure-activity relationships, and molecular modeling studies of N-(indol-3-ylglyoxylyl)benzylamine derivatives acting at the benzodiazepine receptor” (J Med Chem, 1996)

What was measured:
[1] = target: GABA-A receptor; anion channel; assay: In vitro inhibition of [3H]- flunitrazepam binding to GABA-A benzodiazepine receptor of bovine cortical membranes; parameters: species or system Bos taurus
Procedure, shortened: (§1)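 Filtration binding of [3H]flunitrazepam to bovine cerebral cortex membranes, freeze–thawed and washed in 50 mM Tris-citrate pH 7.4. […] IC50 taken from log-probit plots and converted to Ki, mean ± SEM of three determinations.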

[2] = target: T1, GABA-A receptor; anion channel (Bos taurus) (UniProt P10063+P08220+P20237+P08219+P10064+P22300); assay: In vitro inhibition of [3H]- flunitrazepam binding to GABA-A central benzodiazepine receptor of bovine cortical membranes at 10 uM; procedure, shortened: as §1
[3] = target: T1, GABA-A receptor; anion channel (Bos taurus); assay: Gamma AminoButyric Acid(GABA) ratio is the Ki without GABA / Ki with GABA; assay type: protein-complex assay
Procedure, shortened: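 Ki for [3H]flunitrazepam displacement from bovine cortical membranes determined both without and with GABA. The ratio is Ki without GABA divided by Ki with GABA.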

[4] = target: T1, GABA-A receptor; anion channel (Bos taurus); assay: Inhibition of [3H]- flunitrazepam binding to GABA-A central benzodiazepine receptor of bovine cortical membranes at 10 uM; procedure, shortened: as §1
[5] = target: T1, GABA-A receptor; anion channel (Bos taurus); assay: Specific [35S]- TBPS binding at high affinity site loated near chloride channel of GABA-A receptor chloride complex; assay type: protein-complex assay; parameters: concentration or dose not given beside the values
Procedure, shortened: (§2)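 Bovine cerebral cortex membranes, freeze–thawed and washed in 50 mM Tris-citrate pH 7.4, incubated with 5 nM [35S]TBPS for 90 min at 25 °C in the same buffer plus 200 mM KBr and 0.1 mM EDTA. Compounds tested at 0.5 μM in ethanol (≤0.2%) with 1 μM GABA present. Nonspecific binding taken with 600 μM picrotoxinin. Bound ligand collected by filtration and counted by scintillation.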

[6] = Partition coefficient of compound; assay type: physicochemical; settings: octanol/water
Procedure, shortened: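 Shake-flask partition at room temperature between octanol and phosphate buffer pH 7.4. Solute measured spectrophotometrically in both phases, with phase volumes adjusted so each phase held enough compound. Run at four different solute concentrations.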

[7] = target: T1, GABA-A receptor; anion channel (Bos taurus); assay: In vitro displacement of [35S]-TBPS binding from GABA-A receptor relative to clonazepam; assay type: protein-complex assay; procedure, shortened: as §2

SMILES | Ki [1] [nM] | inhibition [2] [%] | GABA ratio [3] | inhibition [4] [%] | other results
COc1cc(CNC(=O)C(=O)c2c[nH]c3ccc(Cl)cc23)ccc1O | 27 | 99 | 1.03 |  | 
O=C(NCCCc1ccccc1)C(=O)c1c[nH]c2ccc([N+](=O)[O-])cc12 |  |  |  | 52 | 
O=C(Nc1ccc(O)cc1)C(=O)c1c[nH]c2ccccc12 |  |  |  | 65 | 
Cn1cc(C(=O)C(=O)NCc2cccc(O)c2)c2ccccc21 |  |  |  | 17 | 
COc1ccc(CNC(=O)C(=O)c2c[nH]c3ccccc23)cc1 | 163 |  | 1 | 97 | 
O=C(Nc1ccc(O)cc1)C(=O)c1c[nH]c2ccc([N+](=O)[O-])cc12 | 1800 |  | 1 | 76 | 
O=C(NCc1cccc(O)c1)C(=O)c1c[nH]c2ccc(Cl)cc12 | 570 |  | 1.45 | 95 | 
O=C(NCc1ccccc1Cl)C(=O)c1c[nH]c2ccc(Cl)cc12 |  | 40 |  |  | 
O=C(NCc1ccc(Cl)cc1)C(=O)c1c[nH]c2ccc(Cl)cc12 |  | 38 |  |  | 
O=C(NCc1cccc(O)c1)C(=O)c1c[nH]c2ccccc12 | 820 |  | 1.25 | 91 | 
O=C(NCc1ccccc1F)C(=O)c1c[nH]c2ccc(Cl)cc12 |  | 39 |  |  | 
O=C(NCc1cccc(Cl)c1)C(=O)c1c[nH]c2ccc(Cl)cc12 |  | 14 |  |  | 
COc1ccc(CNC(=O)C(=O)c2c[nH]c3ccc([N+](=O)[O-])cc23)cc1 | 53 |  | 1.06 | 71 | Activity [5]: 2%; logP [6]: 2.17
O=C(NCc1ccccc1)C(=O)c1c[nH]c2ccc([N+](=O)[O-])cc12 | 117 |  | 1 | 55 | 
O=C(NCc1ccc(F)cc1)C(=O)c1c[nH]c2ccc(Cl)cc12 |  | 21 |  |  | 
O=C(NCCCc1ccccc1)C(=O)c1c[nH]c2ccc(Cl)cc12 |  |  |  | 32 | 
COc1cc(CNC(=O)C(=O)c2c[nH]c3ccccc23)ccc1O | 140 | 96 | 1 |  | 
O=C(NCc1ccc(Cl)cc1)C(=O)c1c[nH]c2ccc([N+](=O)[O-])cc12 |  | 2 |  |  | 
O=C(NCc1ccc(Cl)cc1)C(=O)c1c[nH]c2ccccc12 | 67 | 99 | 1.03 |  | Activity [5]: 27%

SMILES | Ki [1] [nM] | inhibition [2] [%] | GABA ratio [3] | inhibition [4] [%] | other results
COc1cccc(CNC(=O)C(=O)c2c[nH]c3ccc([N+](=O)[O-])cc23)c1 | 38 | 84 | 0.91 |  | Activity [5]: 10%
O=C(NCc1ccc(O)c(O)c1)C(=O)c1c[nH]c2ccc(Cl)cc12 | 180 | 96 | 1.33 |  | 
COc1ccc(CNC(=O)C(=O)c2cn(C)c3ccccc23)cc1OC | 2700 | 70 | 0.88 |  | 
O=C(NCc1ccccc1F)C(=O)c1c[nH]c2ccc([N+](=O)[O-])cc12 |  | 42 |  |  | 
O=C(NCc1ccc(O)cc1)C(=O)c1c[nH]c2ccccc12 | 430 | 96 | 1.35 |  | 
COc1ccc(NC(=O)C(=O)c2c[nH]c3ccc(Cl)cc23)cc1 |  |  |  | 10 | 
COc1ccc(NC(=O)C(=O)c2c[nH]c3ccc([N+](=O)[O-])cc23)cc1 |  |  |  | 12 | 
O=C(NCc1ccc(F)cc1)C(=O)c1c[nH]c2ccc([N+](=O)[O-])cc12 |  | 24 |  |  | 
COc1cc(CNC(=O)C(=O)c2c[nH]c3ccc([N+](=O)[O-])cc23)ccc1O | 13 | 100 | 1.07 |  | Activity [5]: 27%
O=C(NCc1cccc(Cl)c1)C(=O)c1c[nH]c2ccc([N+](=O)[O-])cc12 |  | 0 |  |  | 
CCOC(=O)c1ncn2c1CN(C)C(=O)c1cc(F)ccc1-2 |  |  |  |  | Activity [5]: 15%
COc1ccc(CNC(=O)C(=O)c2c[nH]c3ccc(Cl)cc23)cc1OC | 30 | 94 | 0.82 |  | 
O=C(NCc1ccccc1Cl)C(=O)c1c[nH]c2ccc([N+](=O)[O-])cc12 |  | 48 |  |  | 
O=C(Nc1ccccc1)C(=O)c1c[nH]c2ccc(Cl)cc12 |  |  |  | 0 | 
O=C(NCc1cccc(O)c1)C(=O)c1c[nH]c2ccc([N+](=O)[O-])cc12 | 65 |  | 1.32 | 95 | Activity [5]: 50%
O=C(NCc1ccccc1F)C(=O)c1c[nH]c2ccccc12 | 660 | 94 | 0.86 |  | 
O=C(Nc1ccccc1)C(=O)c1c[nH]c2ccc([N+](=O)[O-])cc12 |  |  |  | 0 | 
O=C(NCc1cccc(Cl)c1)C(=O)c1c[nH]c2ccccc12 | 160 | 96 | 0.95 |  | 
O=C(Nc1ccc(O)cc1)C(=O)c1c[nH]c2ccc(Cl)cc12 |  |  |  | 23 | 

SMILES | Ki [1] [nM] | inhibition [2] [%] | GABA ratio [3] | inhibition [4] [%] | other results
COc1ccc(CNC(=O)C(=O)c2c[nH]c3ccc([N+](=O)[O-])cc23)cc1OC | 11 | 97 | 1 |  | Activity [5]: 31%
O=C(NCc1ccc(O)cc1)C(=O)c1c[nH]c2ccc(Cl)cc12 | 150 | 98 | 1.1 |  | 
O=C(NCc1ccccc1)C(=O)c1c[nH]c2ccc(Cl)cc12 | 490 |  | 0.95 | 34 | 
COc1cccc(CNC(=O)C(=O)c2c[nH]c3ccccc23)c1 | 290 | 97 | 0.74 |  | 
O=C(NCc1ccc(O)c(O)c1)C(=O)c1c[nH]c2ccccc12 | 349 | 95 | 1.56 |  | 
O=C(Nc1ccccc1)C(=O)c1c[nH]c2ccccc12 |  |  |  | 10 | 
O=C(NCc1ccccc1)C(=O)c1c[nH]c2ccccc12 | 120 |  | 0.87 | 98 | Activity [5]: 29%
Cn1cc(C(=O)C(=O)NCc2ccc(Cl)cc2)c2ccccc21 | 1000 | 86 | 1 |  | 
O=C1CN=C(c2ccccc2Cl)c2cc([N+](=O)[O-])ccc2N1 |  |  |  |  | Activity [5]: 100%
O=C(NCCCc1ccccc1)C(=O)c1c[nH]c2ccccc12 | 1260 | 78 | 1 |  | 
O=C(NCc1ccc(O)c(O)c1)C(=O)c1c[nH]c2ccc([N+](=O)[O-])cc12 | 48 | 98 | 1.35 |  | Activity [5]: 52%
COc1ccc(CNC(=O)C(=O)c2c[nH]c3ccc(Cl)cc23)cc1 | 107 |  | 1 | 81 | 
O=C(NCc1ccc(F)cc1)C(=O)c1c[nH]c2ccccc12 | 52 | 99 | 1.16 |  | Activity [5]: 21%; logP [6]: 2.88
COc1cccc(CNC(=O)C(=O)c2c[nH]c3ccc(Cl)cc23)c1 | 162 | 89 | 0.79 |  | 
O=C(NCc1ccccc1Cl)C(=O)c1c[nH]c2ccccc12 | 2600 | 77 | 0.93 |  | 
O=C(NCc1ccc(O)cc1)C(=O)c1c[nH]c2ccc([N+](=O)[O-])cc12 | 12 |  | 1.05 | 100 | Activity [7]: 10%; logP [6]: 2.67
COc1ccc(NC(=O)C(=O)c2c[nH]c3ccccc23)cc1 |  |  |  | 0 | 
COc1ccc(CNC(=O)C(=O)c2c[nH]c3ccccc23)cc1OC | 94 | 99 | 0.8 |  | 
